Measured values as given in PMC2261226 (EMBO Reports, 2008).
Numbering of substitutions follows the chain as printed. Blank lines part the entries; values can stand above or below the compound they belong to.

Tests used:
[1] = test system: AIRE–PHD1; test: Histone pull-down after EDTA treatment; conditions: 50 mM EDTA, overnight 4 °C prior to histone binding
Outline: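 AIRE–PHD1 expressed as a glutathione-S-transferase (GST) fusion and incubated with whole histones. Bound H3 detected by western blot with anti-H3; GST-PHD protein visualised by Coomassie staining.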

[2] = biological target: T1, AIRE–PHD1 D297A (Homo sapiens, UniProt O43918, D297A); test: Tryptophan fluorescence titration, AIRE-PHD1 D297A; format: binding
T1 sequence (O43918 290-349 D297A): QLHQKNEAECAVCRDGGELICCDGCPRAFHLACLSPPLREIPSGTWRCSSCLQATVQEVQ
Outline: (§1)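 Tryptophan fluorescence spectroscopy titration of AIRE–PHD1 point mutants with histone H3 peptides: H3K4me0 for all; D297A also with H3K4me3. Dissociation constants were derived from the titrations. ND denotes binding too weak to quantify reliably.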

[3] = biological target: AIRE–PHD1 WT (Homo sapiens, UniProt O43918); test: Tryptophan fluorescence titration, AIRE-PHD1 wild type; format: binding
[4] = biological target: T2, AIRE–PHD1 C311Y (Homo sapiens, UniProt O43918, C311Y); test: Tryptophan fluorescence titration, AIRE-PHD1 C311Y; format: binding
T2 sequence (O43918 296-343 C311Y limits assumed): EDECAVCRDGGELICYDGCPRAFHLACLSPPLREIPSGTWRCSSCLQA
Outline: as §1

[5] = biological target: T1, AIRE–PHD1 D297A; test: Isothermal titration calorimetry, AIRE-PHD1 D297A; format: binding
[6] = biological target: T3, AIRE–PHD1 WT (Homo sapiens, UniProt O43918); test: biochemical; format: binding
T3 sequence (O43918 293-349 limits assumed): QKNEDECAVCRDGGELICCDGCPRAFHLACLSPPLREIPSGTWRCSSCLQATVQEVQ

[7] = biological target: T4, AIRE–PHD1 D312A (Homo sapiens, UniProt O43918, D312A); test: Isothermal titration calorimetry, AIRE-PHD1 D312A; format: binding
T4 sequence (O43918 296-343 D312A limits assumed): T2 sequence (O43918 296-343 C311Y limits assumed) with Y16C, D17A
Outline: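 ITC of H3K4me0 (histone H3, non-methylated K4) peptide binding to the AIRE–PHD1 D312A mutant. Sequential heat pulses were integrated, corrected for heat of dilution, and fit to a single-site binding model by nonlinear least squares to give N, Kd, ΔH and ΔS. ND denotes binding too weak to quantify reliably.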

[8] = biological target: T4, AIRE–PHD1 D312A; test: Tryptophan fluorescence titration, AIRE-PHD1 D312A; format: binding
Outline: as §1

[9] = biological target: T5, AIRE–PHD1 V301M (Homo sapiens, UniProt O43918, V301M); test: Tryptophan fluorescence titration, AIRE-PHD1 V301M; format: binding
T5 sequence (O43918 296-343 V301M limits assumed): T2 sequence (O43918 296-343 C311Y limits assumed) with V6M, Y16C
Outline: as §1

[10] = biological target: AIRE–PHD1 wild type (UniProt O43918); test: NMR titration
[11] = biological target: AIRE–PHD1 wild type (UniProt O43918); test: other fluorescence titration
[12] = biological target: AIRE–PHD1 wild type (UniProt O43918); test: ITC

Compound: O=C(O)CN(CCN(CC(=O)O)CC(=O)O)CC(=O)O [EDTA]
effect on H3 binding, in words [1]: greatly reduced

Compound: C[C@H](N)C(=O)N[C@@H](CCCNC(=N)N)C(=O)N[C@H](C(=O)N[C@@H](CCCCN)C(=O)N[C@@H](CCC(N)=O)C(=O)N[C@H](C(=O)N[C@@H](C)C(=O)N[C@@H](CCCNC(=N)N)C(=O)N[C@@H](CCCCN)C(=O)N[C@@H](CO)C(=O)O)[C@@H](C)O)[C@@H](C)O [H3K4me0]
Kd [2]: 173 ± 18.6 µM
Kd [3]: 4.7 ± 0.8 µM
Kd [4]: > 500 µM
Kd [5]: 147 ± 6.1 µM
Kd [6]: 6.5 ± 0.2 µM
Kd [7]: > 714 µM
Kd [8]: > 500 µM
Kd [9]: 6.8 ± 0.4 µM

Compound: histone H3 N-terminal peptide H3K4me2 (NMR, fluorescence, ITC)
Kd [11]: > 500 µM
Kd [12]: 714 µM

Further lines, results first:

maximum average chemical shift change [10]: 0.9 p.p.m.
Compound: histone H3 N-terminal peptide H3K4me0 (NMR, fluorescence, ITC)

Kd [11]: 21.4 µM
Kd [12]: 55.6 µM
Compound: histone H3 N-terminal peptide H3K4me1 (NMR, fluorescence, ITC)
